Laboratory results: ChEMBL document CHEMBL1144337, “Discovery and structure-activity relationships of 2-benzylpyrrolidine-substituted aryloxypropanols as calcium-sensing receptor antagonists” (Bioorg Med Chem Lett, 2005)
pIC50: −log10 of the molar value.

What was measured:
HEK293 = experiment: Inhibitory concentration for the inhibition of intracellular [Ca2+] release in HEK cells by using FLIPR technology; assay type: functional, cell-based; conditions: Homo sapiens
Summary of the method: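 HEK cells over-expressing recombinant human calcium-sensing receptor. Intracellular Ca²⁺ release was stimulated with extracellular Ca²⁺, and inhibition by test compound was read by fluorescence on FLIPR. IC50 values are means of two experiments, with standard deviation reported.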

[1] = biological target: Voltage-gated inwardly rectifying potassium channel KCNH2 (Homo sapiens, UniProt Q12809); experiment: Inhibitory concentration against human Kv11.1 ERG potassium channel
Sequence of Voltage-gated inwardly rectifying potassium channel KCNH2 (Q12809 whole entry): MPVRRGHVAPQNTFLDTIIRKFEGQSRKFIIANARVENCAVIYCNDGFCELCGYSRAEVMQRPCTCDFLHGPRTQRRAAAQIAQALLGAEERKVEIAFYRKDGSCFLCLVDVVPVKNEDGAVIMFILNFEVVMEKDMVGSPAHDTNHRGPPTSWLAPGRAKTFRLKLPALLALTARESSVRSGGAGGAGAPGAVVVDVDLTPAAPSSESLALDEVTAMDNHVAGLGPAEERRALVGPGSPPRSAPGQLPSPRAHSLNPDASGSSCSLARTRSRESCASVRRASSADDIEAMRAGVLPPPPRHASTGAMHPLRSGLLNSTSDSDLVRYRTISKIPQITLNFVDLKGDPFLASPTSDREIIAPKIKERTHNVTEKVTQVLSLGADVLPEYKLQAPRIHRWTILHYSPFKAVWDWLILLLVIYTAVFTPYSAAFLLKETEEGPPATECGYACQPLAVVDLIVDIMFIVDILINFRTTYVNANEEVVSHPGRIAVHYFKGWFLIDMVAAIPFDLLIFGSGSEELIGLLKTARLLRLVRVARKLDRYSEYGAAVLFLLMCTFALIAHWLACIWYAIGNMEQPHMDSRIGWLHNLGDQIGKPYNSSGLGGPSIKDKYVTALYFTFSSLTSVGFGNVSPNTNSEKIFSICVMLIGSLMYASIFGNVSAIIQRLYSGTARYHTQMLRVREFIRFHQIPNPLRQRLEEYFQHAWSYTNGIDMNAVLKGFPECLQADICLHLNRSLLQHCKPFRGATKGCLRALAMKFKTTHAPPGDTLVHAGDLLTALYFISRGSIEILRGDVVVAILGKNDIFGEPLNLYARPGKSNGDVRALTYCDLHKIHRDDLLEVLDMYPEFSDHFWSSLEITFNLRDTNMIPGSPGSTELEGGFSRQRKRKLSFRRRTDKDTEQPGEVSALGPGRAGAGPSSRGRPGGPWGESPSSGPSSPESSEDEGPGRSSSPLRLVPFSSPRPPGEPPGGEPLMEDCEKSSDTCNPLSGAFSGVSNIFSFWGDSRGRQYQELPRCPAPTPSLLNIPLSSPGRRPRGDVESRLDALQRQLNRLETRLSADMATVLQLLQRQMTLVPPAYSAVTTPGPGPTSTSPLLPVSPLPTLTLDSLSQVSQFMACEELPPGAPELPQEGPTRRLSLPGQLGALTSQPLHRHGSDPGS
Summary of the method: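 Inhibition of hERG K+ current, measured by a patch-clamp assay, reported as an IC50.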

| SMILES | pIC50 (HEK293) | pIC50 [1] |
| --- | --- | --- |
| COc1ccc(C[C@@H]2CCCN2C[C@@H](O)COc2cccc(Cl)c2C#N)cc1OC | 6.39 | – |
| N#Cc1c(Cl)cccc1OC[C@H](O)CN1CCC(F)(F)[C@H]1Cc1ccccc1 | < 4.52 | – |
| COc1cccc(CC2CCN(C[C@@H](O)COc3cccc(Cl)c3C#N)CC2)c1 | 6.19 | – |
| N#Cc1c(Cl)cccc1OC[C@H](O)CN1CCC[C@@H]1Cc1ccccc1 | < 4.52 | – |
| N#Cc1c(Cl)cccc1OC[C@H](O)CN1CCC(Cc2ccccc2)CC1 | 5.66 | – |
| N#Cc1c(Cl)cccc1OC[C@H](O)CN1CCCCC1Cc1ccccc1 (stereo not given in full) | < 4.52 | – |
| N#Cc1c(Cl)cccc1OC[C@H](O)CN1CCCC1Cc1ccccc1 (stereo not given in full) | 6.46 | – |
| CN(C)c1ccc(C[C@@H]2CCCN2C[C@@H](O)COc2cccc(Cl)c2C#N)cc1 | 5.72 | – |
| N#Cc1c(Cl)cccc1OC[C@H](O)CN1CCC[C@H]1Cc1ccccc1O | 7.00 | – |
| N#Cc1c(Cl)cccc1OC[C@H](O)CN1CCC[C@H]1Cc1ccc(O)cc1 | < 4.52 | – |
| CC(C)(Cc1ccc2ccccc2c1)NC[C@@H](O)COc1cccc(Cl)c1C#N | 7.10 | 6.71 |
| N#Cc1c(Cl)cccc1OC[C@H](O)CN1CCC[C@H]1Cc1cccc(F)c1 | 6.82 | – |
| N#Cc1c(Cl)cccc1OC[C@H](O)CN1CCC(Cc2ccccc2)C1 (stereo not given in full) | 5.00 | – |
| COc1cccc(C(O)[C@@H]2CCCN2C[C@@H](O)COc2cccc(Cl)c2C#N)c1 (stereo not given in full) | < 4.52 | – |
| COc1cccc(C[C@@H]2CCCN2C[C@@H](O)COc2cccc(Cl)c2C#N)c1 | 6.89 | – |
| N#Cc1c(Cl)cccc1OC[C@H](O)CN1CCC(Cc2cc(F)ccc2F)CC1 | 5.68 | – |
| COc1ccc(C[C@@H]2CCCN2C[C@@H](O)COc2cccc(Cl)c2C#N)cc1 | 6.70 | – |
| N#Cc1c(Cl)cccc1OC[C@H](O)CN1CCCC(Cc2ccccc2)C1 (stereo not given in full) | < 4.52 | – |
| N#Cc1c(Cl)cccc1OC[C@H](O)CN1CCC[C@H]1Cc1ccccc1 | 6.92 | – |
| COc1ccc(CC2CCN(C[C@@H](O)COc3cccc(Cl)c3C#N)CC2)cc1 | < 4.52 | – |
| N#Cc1c(Cl)cccc1OC[C@H](O)CN1CCC[C@H]1C(O)c1cccc(F)c1 (stereo not given in full) | 5.64 | – |
| N#Cc1c(Cl)cccc1OC[C@H](O)CN1CC[C@@H](O)[C@H]1Cc1ccccc1 | 5.85 | – |
| N#Cc1c(Cl)cccc1OC[C@H](O)CN1CC[C@H](F)[C@H]1Cc1ccccc1 | 5.55 | – |
| COc1ccccc1C[C@@H]1CCCN1C[C@@H](O)COc1cccc(Cl)c1C#N | < 4.52 | – |
